Data published in ChEMBL document CHEMBL4017460, “A Tobramycin Vector Enhances Synergy and Efficacy of Efflux Pump Inhibitors against Multidrug-Resistant Gram-Negative Bacteria” (J Med Chem, 2017).
≈ marks a conversion by molar mass, not a printed value.

Assays:
[1] = test system: Pseudomonas aeruginosa; assay: Antibacterial activity against Pseudomonas aeruginosa isolate 100036 after 18 to 24 hrs by microbroth dilution assay; assay type: functional
In short: (§1)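 Checkerboard in MHB: antibiotic 2-fold diluted along one axis, test agent 2-fold diluted along the other. Overnight culture standardized to 0.5 McFarland in saline, diluted 1:50 in MHB, added to wells, incubated 37 °C for 18 h. MIC is the lowest concentration with no growth. FIC = MIC in combination / MIC alone; FIC index = sum of both FICs.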

[2] = test system: Pseudomonas aeruginosa PAO1; assay: Inhibition of RND efflux pump in Pseudomonas aeruginosa PAO1 assessed as potentiation of minocycline-induced antibacterial activity by measuring minocycline MIC at 8 ug/ml after 18 to 24 hrs by microbroth dilution assay (reference value: 8 ug/ml)
In short: (§2)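 Absolute minocycline MIC taken from checkerboard broth dilution with a fixed 8 μg/mL adjuvant. Inoculum was a 0.5 McFarland saline suspension diluted 1:50 in MHB, incubated 37 °C for 18 h. MIC is the lowest concentration with no growth.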

[3] = test system: Pseudomonas aeruginosa; assay: Antibacterial activity against Pseudomonas aeruginosa PAO1 after 18 to 24 hrs by microbroth dilution assay; assay type: functional; in short: as §1
[4] = test system: Pseudomonas aeruginosa PAO1; assay: Inhibition of RND efflux pump in Pseudomonas aeruginosa PAO1 assessed as potentiation of minocycline-induced antibacterial activity at 8 ug/ml after 18 to 24 hrs by checker board assay; in short: as §1
[5] = test system: Pseudomonas aeruginosa PAO1; assay: Inhibition of RND efflux pump in Pseudomonas aeruginosa PAO1 assessed as potentiation of doxycycline-induced antibacterial activity by measuring fold reduction in doxycycline MIC at 8 ug/ml after 18 to 24 hrs by microbroth dilution assay relative to doxycycline alone
In short: (§3)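 Checkerboard broth microdilution: antibiotic 2-fold diluted along one axis, adjuvant 2-fold diluted along the other. Overnight culture standardized to 0.5 McFarland in saline, diluted 1:50 in MHB, added to wells, 37 °C for 18 h. MIC is the lowest concentration with no growth. FIC = MIC in combination / MIC alone; FICI = sum of the two FICs; FICI ≤0.5 is synergy.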

[6] = test system: Pseudomonas aeruginosa; assay: Inhibition of RND efflux pump in Pseudomonas aeruginosa isolate 100036 assessed as potentiation of minocycline-induced antibacterial activity at 8 ug/ml after 18 to 24 hrs by checker board assay; in short: as §1
[7] = test system: Pseudomonas aeruginosa; assay: Inhibition of RND efflux pump in Pseudomonas aeruginosa isolate 101885 assessed as potentiation of minocycline-induced antibacterial activity at 8 ug/ml after 18 to 24 hrs by checker board assay; in short: as §1
[8] = test system: Pseudomonas aeruginosa; assay: Inhibition of RND efflux pump in Pseudomonas aeruginosa isolate P259-96918 assessed as potentiation of minocycline-induced antibacterial activity by measuring minocycline MIC at 8 ug/ml after 18 to 24 hrs by microbroth dilution assay (reference value: 32 ug/ml); in short: as §2
[9] = test system: Pseudomonas aeruginosa; assay: Antibacterial activity against Pseudomonas aeruginosa isolate P260-97103 after 18 to 24 hrs by microbroth dilution assay; assay type: functional; in short: as §1
[10] = test system: Pseudomonas aeruginosa; assay: Inhibition of RND efflux pump in Pseudomonas aeruginosa isolate P260-97103 assessed as potentiation of minocycline-induced antibacterial activity at 0.25 times antibacterial MIC after 18 to 24 hrs by checker board assay; in short: as §1
[11] = test system: Pseudomonas aeruginosa; assay: Inhibition of RND efflux pump in Pseudomonas aeruginosa isolate P260-97103 assessed as potentiation of minocycline-induced antibacterial activity by measuring minocycline MIC at 0.25 times antibacterial MIC after 18 to 24 hrs by microbroth dilution assay (reference value: 8 to 16 ug/ml); in short: as §3
[12] = test system: Pseudomonas aeruginosa; assay: Inhibition of RND efflux pump in Pseudomonas aeruginosa isolate P262-101856 assessed as potentiation of minocycline-induced antibacterial activity at 8 ug/ml after 18 to 24 hrs by checker board assay; in short: as §1
[13] = test system: Pseudomonas aeruginosa; assay: Antibacterial activity against Pseudomonas aeruginosa isolate P264-104354 after 18 to 24 hrs by microbroth dilution assay; assay type: functional; in short: as §1
[14] = test system: Pseudomonas aeruginosa; assay: Antibacterial activity against colistin-resistant Pseudomonas aeruginosa isolate 91433 after 18 to 24 hrs by microbroth dilution assay; assay type: functional; in short: as §3
[15] = test system: Pseudomonas aeruginosa; assay: Antibacterial activity against colistin-resistant Pseudomonas aeruginosa isolate 101243 after 18 to 24 hrs by microbroth dilution assay; assay type: functional; in short: as §3
[16] = test system: Pseudomonas aeruginosa; assay: Inhibition of RND efflux pump in colistin-resistant Pseudomonas aeruginosa isolate 101243 assessed as potentiation of minocycline-induced antibacterial activity by measuring minocycline MIC at 8 ug/ml after 18 to 24 hrs by microbroth dilution assay (reference value: 32 ug/ml); in short: as §3
[17] = test system: Pseudomonas aeruginosa; assay: Inhibition of RND efflux pump in Pseudomonas aeruginosa isolate P259-96918 assessed as potentiation of minocycline-induced antibacterial activity by measuring fold reduction in minocycline MIC at 8 ug/ml after 18 to 24 hrs by microbroth dilution assay; in short: as §3
[18] = test system: Pseudomonas aeruginosa; assay: Inhibition of RND efflux pump in Pseudomonas aeruginosa isolate P260-97103 assessed as potentiation of minocycline-induced antibacterial activity by measuring fold reduction in minocycline MIC at 0.25 times antibacterial MIC after 18 to 24 hrs by microbroth dilution assay; in short: as §3
[19] = test system: Pseudomonas aeruginosa; assay: Inhibition of RND efflux pump in Pseudomonas aeruginosa isolate P262-104354 assessed as potentiation of minocycline-induced antibacterial activity by measuring fold reduction in minocycline MIC at 0.25 times antibacterial MIC after 18 to 24 hrs by microbroth dilution assay; in short: as §3
[20] = test system: Enterobacter cloacae; assay: Inhibition of RND efflux pump in Enterobacter cloacae isolate 117029 assessed as potentiation of minocycline-induced antibacterial activity by measuring fold reduction in minocycline MIC at 8 ug/ml after 18 to 24 hrs by microbroth dilution assay; in short: as §2
[21] = test system: Klebsiella pneumoniae; assay: Inhibition of RND efflux pump in Klebsiella pneumoniae isolate 116381 assessed as potentiation of minocycline-induced antibacterial activity by measuring minocycline MIC at 8 ug/ml after 18 to 24 hrs by microbroth dilution assay (reference value: 128 ug/ml); in short: as §2
[22] = test system: Enterobacter cloacae; assay: Inhibition of RND efflux pump in Enterobacter cloacae isolate 117029 assessed as potentiation of minocycline-induced antibacterial activity at 8 ug/ml after 18 to 24 hrs by microbroth dilution assay; in short: as §1
[23] = test system: Enterobacter cloacae; assay: Antibacterial activity against Enterobacter cloacae isolate 117029 after 18 to 24 hrs by microbroth dilution assay; assay type: functional; in short: as §1
[24] = test system: Pseudomonas aeruginosa; assay: Induction of cytoplasmic membrane depolarization in Pseudomonas aeruginosa PAO1 by DiSC3(5) dye based fluorescence assay; assay type: functional
In short: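 Cytoplasmic membrane depolarization in P. aeruginosa PAO1, monitored by DiSC3(5) fluorescence across a range of compound concentrations. Colistin served as positive control.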

[25] = test system: Pseudomonas aeruginosa PAO1; assay: Inhibition of RND efflux pump in Pseudomonas aeruginosa PAO1 assessed as potentiation of chloramphenicol-induced antibacterial activity […] by microbroth dilution assay
[26] = test system: Pseudomonas aeruginosa PAO1; assay: Inhibition of RND efflux pump in Pseudomonas aeruginosa PAO1 assessed as potentiation of erythromycin-induced antibacterial activity […] by microbroth dilution assay
[27] = test system: Pseudomonas aeruginosa; assay: Reduction in flagellum-dependant motility in Pseudomonas aeruginosa PAO1 after 20 hrs by swimming motility test; assay type: functional
In short: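 PAO1 flagellum-dependent swimming motility on swimming plates containing sub-MIC compound, compared with plates without compound.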

[28] = test system: Pseudomonas aeruginosa PAO1; assay: Inhibition of RND efflux pump in Pseudomonas aeruginosa PAO1 assessed as potentiation of gentamicin-induced antibacterial activity after 18 to 24 hrs by checker board assay; in short: as §1

Cl.Cl.Cl.Cl.Cl.Cl.Cl.NC[C@H]1O[C@H](O[C@H]2[C@H](OCCCCCCCCCCCCN3CCN(Cc4cccc5ccccc45)CC3)[C@@H](O[C@H]3O[C@H](CO)[C@@H](O)[C@H](N)[C@H]3O)[C@H](N)C[C@@H]2N)[C@H](N)C[C@@H]1O
MIC [1]: 256 µg/mL | MIC [2]: 0.5 µg/mL | MIC [3]: 64 µg/mL | fractional inhibitory concentration index (FICI) [4]: 0.19 | fold change (FC) [5]: 8 to 64 | fractional inhibitory concentration index (FICI) [6]: 0.02 | fractional inhibitory concentration index (FICI) [7]: 0.05 | MIC [8]: < 0.5 µg/mL | MIC [9]: 2 µg/mL | fractional inhibitory concentration index (FICI) [10]: 0.25 | MIC [11]: 0.5 µg/mL | fractional inhibitory concentration index (FICI) [12]: 0.09 | MIC [13]: 128 µg/mL | MIC [14]: 32 µg/mL | MIC [15]: 64 µg/mL | MIC [16]: 1 µg/mL | fold change (FC) [17]: 8 to 256 | fold change (FC) [18]: 8 to 256 | fold change (FC) [19]: 8 to 256 | fold change (FC) [20]: 4 to 256 | MIC [21]: 16 µg/mL | fractional inhibitory concentration index (FICI) [22]: 0.03 to 0.16 | MIC [23]: > 32 µg/mL | Activity [24]: Dose-dependent effect | fractional inhibitory concentration index (FICI) [25]: < 0.1 | fractional inhibitory concentration index (FICI) [26]: < 0.2 | Activity [27]: Dose-dependent effect | fractional inhibitory concentration index (FICI) [28]: > 1.5

NC[C@H]1C[C@H](C(=O)N[C@H](CCc2ccccc2)C(=O)Nc2ccc3ccccc3c2)N(CCCCCCCCCCCCO[C@@H]2[C@@H](O[C@H]3O[C@H](CO)[C@@H](O)[C@H](N)[C@H]3O)[C@H](N)C[C@H](N)[C@H]2O[C@H]2O[C@H](CN)[C@@H](O)C[C@H]2N)C1
MIC [1]: 32 µg/mL (≈ 30.1 µM) | MIC [2]: 0.12 µg/mL | MIC [3]: 32 µg/mL (≈ 30.1 µM) | fractional inhibitory concentration index (FICI) [4]: 0.09 | fold change (FC) [5]: 8 to 64 | fractional inhibitory concentration index (FICI) [6]: 0.06 | fractional inhibitory concentration index (FICI) [7]: 0.13 | MIC [8]: < 0.5 µg/mL | MIC [9]: 4 µg/mL (≈ 3.76 µM) | fractional inhibitory concentration index (FICI) [10]: 0.31 | MIC [11]: 0.5 µg/mL | fractional inhibitory concentration index (FICI) [12]: 0.08 | MIC [13]: 8 µg/mL (≈ 7.52 µM) | MIC [14]: 8 µg/mL (≈ 7.52 µM) | MIC [15]: 16 µg/mL (≈ 15 µM) | MIC [16]: 0.5 µg/mL | fold change (FC) [17]: 8 to 256 | fold change (FC) [18]: 8 to 256 | fold change (FC) [19]: 8 to 256 | fold change (FC) [20]: 4 to 256 | MIC [21]: 4 µg/mL | fractional inhibitory concentration index (FICI) [22]: 0.13 | MIC [23]: 32 µg/mL (≈ 30.1 µM) | Activity [24]: Dose-dependent effect | fractional inhibitory concentration index (FICI) [25]: < 0.1 | fractional inhibitory concentration index (FICI) [26]: < 0.2 | Activity [27]: Dose-dependent effect | fractional inhibitory concentration index (FICI) [28]: > 1.5

Cl.Cl.Cl.Cl.Cl.Cl.NC[C@H]1O[C@H](O[C@H]2[C@H](OCCCCCCCCCCCCN3CC[C@@H](c4ccc(F)cc4)[C@H](COc4ccc5c(c4)OCO5)C3)[C@@H](O[C@H]3O[C@H](CO)[C@@H](O)[C@H](N)[C@H]3O)[C@H](N)C[C@@H]2N)[C@H](N)C[C@@H]1O
MIC [1]: 64 µg/mL | MIC [2]: 0.25 µg/mL | MIC [3]: 32 µg/mL | fractional inhibitory concentration index (FICI) [4]: 0.19 | fold change (FC) [5]: 8 to 64 | fractional inhibitory concentration index (FICI) [6]: 0.05 | fractional inhibitory concentration index (FICI) [7]: 0.13 | MIC [8]: 0.5 µg/mL | MIC [9]: 8 µg/mL | fractional inhibitory concentration index (FICI) [10]: 0.19 | MIC [11]: < 1 µg/mL | fractional inhibitory concentration index (FICI) [12]: 0.13 | MIC [13]: 64 µg/mL | MIC [14]: 32 µg/mL | MIC [15]: 32 µg/mL | MIC [16]: 1 µg/mL | fold change (FC) [17]: 8 to 256 | fold change (FC) [18]: 8 to 256 | fold change (FC) [19]: 8 to 256 | fold change (FC) [20]: 4 to 256 | MIC [21]: 32 µg/mL | fractional inhibitory concentration index (FICI) [22]: 0.02 to 0.14 | MIC [23]: > 32 µg/mL | Activity [24]: Dose-dependent effect | fractional inhibitory concentration index (FICI) [25]: < 0.1 | fractional inhibitory concentration index (FICI) [26]: < 0.2 | Activity [27]: Dose-dependent effect | fractional inhibitory concentration index (FICI) [28]: > 1.5
